pEC50, pIC50: −log10 of the molar value. Values joined by “and” are separate entries in the source; they are usually repeats but may differ in a detail not shown here. Equal values may be shown once.

The target in experiment [1] is T1, Geranylgeranyl transferase type I (Homo sapiens, UniProt P49354+P53609). The experiment can be described thus: (§1) Inhibition of [1-3H]-GGPP incorporation into biotinylated K4B-Ras peptide by geranylgeranyl transferase in the presence of 5 mM ATP. Format: protein-complex assay. In short, it runs like this:
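Scintillation proximity assay: GGPTase reaction of [1-3H]GGPP with a biotinylated peptide of the K4B-Ras C-terminus at several inhibitor concentrations. IC50 is the concentration cutting radiolabel incorporation by 50% relative to uninhibited controls. Values are the mean of at least two determinations.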

Experiment [2] has as its target T2, Protein farnesyltransferase (Homo sapiens, UniProt P49354+P49356). Briefly: Inhibitor of Farnesyl protein transferase (FTPase) required to reduce radiolabel [1-3H] incorporation by 50%. Format: protein-complex assay. Summed up:
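Purified recombinant FPTase transfers [1-3H]FPP onto a recombinant protein substrate carrying the K-ras C-terminus. IC50 is the inhibitor concentration that lowers radiolabel incorporation by 50% relative to uninhibited controls. Values are the mean of at least two determinations.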

In experiment [3] the target is T2, Protein farnesyltransferase. Briefly: The concentration required to displace 50% of a highly potent radiolabeled FPTase inhibitor. Format: protein-complex assay.
Experiment [4] has the same target. The experiment can be described thus: Inhibition of Farnesyl protein transferase radiolabel [1-3H] incorporation. Format: protein-complex assay.
For experiment [5] the target is unchanged. Briefly: Displacement of radiolabeled farnesyl transferase inhibitor. The format is protein-complex assay.
For experiment [6], the target named is T1, Geranylgeranyl transferase type I. The experiment can be described thus: Inhibition of geranylgeranylation of C-terminal CAAX sequence of Rap 1a in PSN-1 cells. Format: functional, cell-based. In short, it runs like this:
(§2)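 PSN-1 cells; the read-out is inhibition of geranylgeranylation at the C-terminal CAAX sequence of Rap 1a, reported as EC50. Values are the mean of at least two determinations.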

Experiment [7] has the same target. The experiment is described as §1. The format is protein-complex assay. In short, it runs like this: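 Scintillation proximity assay: GGPTase reaction of [1-3H]GGPP with a biotinylated peptide of the K4B-Ras C-terminus at several inhibitor concentrations. Values are the mean of at least two determinations.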
This is another data set of the same source.

Experiment [8] has the same target. The experiment can be described thus: Inhibition of geranylgeranylation of the C-terminal CAAX sequence of Rap 1a in PSN-1 cells. The format is functional, cell-based. In short, it runs like this: as §2

Regarding `CS(=O)(=O)c1ccccc1COC(=O)N1CCN(Cc2cncn2Cc2ccc(C#N)cc2)CC1`, the pIC50 in experiment [1] was 7.74; in experiment [2] it was 7.00.
For `Cc1cccc(COC(=O)N2CCN(Cc3cncn3Cc3ccc(C#N)cc3)CC2)c1`, the pIC50 was 7.12 in experiment [1], 7.47 in experiment [2] and 6.78 in experiment [3].
As for `N#Cc1ccc(Cn2cncc2CN2CCN(C(=O)OCc3ccc4c(c3)OCO4)CC2)cc1`, the pIC50 is 6.92 in experiment [1] and 6.99 in experiment [2].
For the compound `Cc1ncc(CN2CCN(C(=O)OCc3ccccc3OC(F)(F)F)CC2)n1Cc1ccc(C#N)cc1`, the results for the pIC50 in experiment [4], in experiment [5] and in experiment [7] were 9.48, 9.47 and 7.28, respectively. The pEC50 in experiment [6] was 6.18.
Take `COc1ccccc1COC(=O)N1CCN(Cc2cncn2Cc2ccc(C#N)cc2)CC1`: the pIC50 in experiment [1] was 9.08; in experiment [2] it was 8.51; in experiment [3], 8.40 and 7.57.
In the case of `COCc1ccccc1COC(=O)N1CCN(Cc2cnc(C)n2Cc2ccc(C#N)cc2)CC1`, the values for the pIC50 in experiment [4], in experiment [5] and in experiment [7] were 7.77, 8.50 and 6.75, respectively. The same compound had a pEC50 in experiment [6] of 6.17.
On to `N#Cc1ccc(Cn2cncc2CN2CCN(C(=O)OCc3ccccc3OC(F)(F)F)CC2)cc1`, for which the pIC50 in experiment [1] was 9.80; in experiment [2] it was 9.44; in experiment [3], 8.66. Also, in experiment [8], the pEC50 is 7.74.
The corresponding values for `N#Cc1ccc(Cn2cncc2CN2CCN(C(=O)OCc3ccccc3CC(F)(F)F)CC2)cc1` are 8.32, 8.60, 9.07 and 7.30.
Take `CCOc1ccccc1COC(=O)N1CCN(Cc2cncn2Cc2ccc(C#N)cc2)CC1`: the pIC50 in experiment [1] was 9.49; in experiment [2], 8.80; in experiment [3], 8.34. In addition, the pEC50 in experiment [8] is 7.15.
`Cc1ccccc1COC(=O)N1CCN(Cc2cncn2Cc2ccc(C#N)cc2)CC1`: the pIC50 in experiment [7] was 8.04; in experiment [2] it was 8.19; in experiment [3] it was 7.20.
Consider `CCOc1ccccc1COC(=O)N1CCN(Cc2cnc(C)n2Cc2ccc(C#N)cc2)CC1`, for which the pIC50 is 7.10 in experiment [1], 8.82 in experiment [2] and 8.95 in experiment [3].
In the same order, the values of `N#Cc1ccc(Cn2cncc2CN2CCN(C(=O)OCc3cccc(OC(F)(F)F)c3)CC2)cc1` are 7.13, 7.87 and 7.92.
The corresponding values for `N#Cc1ccc(Cn2cncc2CN2CCN(C(=O)OCc3cccc4c3OCO4)CC2)cc1` are 7.70, 7.81 and 7.96.
Take `COCc1ccccc1COC(=O)N1CCN(Cc2cncn2Cc2ccc(C#N)cc2)CC1`: the pIC50 in experiment [1] was 9.49; in experiment [2] it was 8.21; in experiment [3], 8.04.
For `COc1ncccc1COC(=O)N1CCN(Cc2cncn2Cc2ccc(C#N)cc2)CC1`, the results for the pIC50 in experiment [1], in experiment [2] and in experiment [3] were 7.32, 7.74 and 7.89, respectively.
In the same order, the values of `N#Cc1ccc(Cn2cncc2CN2CCN(C(=O)OCc3ccccc3Cl)CC2)cc1` are 9.17, 8.17 and 8.10.
Regarding `Cc1ncc(CN2CCN(C(=O)OCc3ccccc3)CC2)n1Cc1ccc(C#N)cc1`, the pIC50 was 6.10 in experiment [1] and 7.72 in experiment [2].
`CCOc1ncccc1COC(=O)N1CCN(Cc2cncn2Cc2ccc(C#N)cc2)CC1`: the pIC50 in experiment [1] was 8.06; in experiment [2] it was 8.30; in experiment [3] it was 8.06.

As usually defined, the pIC50 is −log10 of the IC50, conventionally taken in molar units. The term pEC50 denotes −log10 of the EC50, conventionally taken in molar units.

These data come from ChEMBL document CHEMBL1135197, “The synthesis and biological evaluation of a series of potent dual inhibitors of farnesyl and geranyl-Geranyl protein transferases” (Bioorg Med Chem Lett, 2002).
